Results as given in publication PMC10922102 (Cell chemical biology, 2023).

What was measured:
[1] = target: T1, recombinant human DHFR•NADPH complex (Homo sapiens, UniProt P00374); test: Fluorescence polarization; format: binding
T1 sequence (P00374 1-187): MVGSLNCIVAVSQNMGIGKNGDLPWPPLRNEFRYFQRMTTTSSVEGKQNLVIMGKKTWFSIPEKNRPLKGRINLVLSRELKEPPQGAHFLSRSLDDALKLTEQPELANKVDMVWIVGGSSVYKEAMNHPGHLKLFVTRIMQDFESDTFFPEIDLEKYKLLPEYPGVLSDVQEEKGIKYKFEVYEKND

[2] = target: T2, DHFR-HiBiT (Homo sapiens, UniProt P00374); test: DHFR HiBiT assay; format: cell-based; settings: for Degradation potency (pDC50): DHFR-HiBiT, 24 h, 30°C, mean ±SD, three independent experiments, ND = not determined (inactive); for Emax: HBL1, read-out: Assay max response (%)
T2 sequence (P00374 1-187): T1 sequence (P00374 1-187)

[3] = tested on: MOLT-4 cells; test: CellTiter-Glo cytotoxicity in MOLT-4 cells; format: cell-based, human
[4] = tested on: HBL-1 cells; settings: human, 72 h
[5] = in vitro; settings: human
[6] = tested on: MTX resistant (MTX^R) HBL-1 cells; test: Cell viability of MTX resistant; format: cell-based, human
[7] = target: T3, DHFR (Homo sapiens, UniProt P00374); test: Western blot analysis of cellular DHFR; format: cell-based
T3 sequence (P00374 1-187): T1 sequence (P00374 1-187)

[8] = target: T4, cellular DHFR (Homo sapiens, UniProt P00374); test: Label-free quantitative proteomics of HBL-1 cells; format: cell-based; settings: 1 μM, 24 h
T4 sequence (P00374 1-187): T1 sequence (P00374 1-187)

[9] = tested on: HBL-1 cells; test: Targeted metabolomics; format: cell-based, human; settings: folate-replete media, 0.1 or 0.5 μM, 24 h
Summary of the method: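 HBL-1 cells were expanded in RPMI 1640 with 1 mM HEPES, 100 U/mL penicillin, 100 µg/mL streptomycin and 10% FBS at 37 °C, 5% CO2. Metabolites were eluted by LC-MS/MS gradient. Buffer A was acetonitrile and Buffer B was 5% acetonitrile with 20 mM ammonium acetate, pH 9.0. The gradient started at 85% A and fell to 50% A by 17 min.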

[10] = tested on: HBL-1 cells; test: Folate cytotoxicity dependence; format: cell-based, human
[11] = tested on: HEK-293 cells; test: Live-cell imaging of cell growth; format: cell-based, human; settings: live-cell imaging over 120 h
[12] = tested on: MTX sensitive (MTX^S) HBL-1 cells; test: Cell viability of MTX sensitive; format: cell-based; settings: Homo sapiens, HBL1, read-out: EC50, cell viability
[13] = tested on: HBL-1 cells; test: cells; settings: Homo sapiens, HBL1, read-out: EC50 in MTX-sensitive HBL-1 cells

IC50 [1] [nM] | Degradation potency (pDC50) ([2]; HBL-1 cells) | Emax [2] [%] | EC50 at 72 h [5] [nM] | Structure (SMILES) | Cytotoxicity efficacy (viability, %CTG) [4] [%] | also measured
– | 7.56 ±0.29 | -71.9 ± 2.1 | 5750 | COC(=O)[C@H](CCC(=O)NCCCCCCCCNc1cccc2c1C(=O)N(C1CCC(=O)NC1=O)C2=O)NC(=O)c1ccc(N(C)Cc2cnc3nc(N)nc(N)c3n2)cc1 (stereo partly drawn) [VSTX-ME, 9, Methyl N2-(4-(((2,4-diaminopteridin-6-yl)methyl)(methyl)amino)benzoyl)-N5-(8-((2-(2,6-dioxopiperidin-3-yl)-1,3-dioxoisoindolin-4-yl)amino)octyl)-L-glutaminate] | −26.8 ±22.7 | time of maximum DHFR-HiBiT depletion ([2]; HBL-1 cells, time course 5 to 72 h): 24 h; effect on cell viability between parental (MTX^S) and MTX^R HBL-1 cell lines [6]: unchanged; DHFR level by western blot ([7]; 24 h, HBL-1, HEK-293, Jurkat, MOLT-4, DND-41, TALL-5 cells): consistently able to degrade DHFR across this cell panel at sub-micromolar concentrations; DHFR degradation by western blot in MTX^R cells ([7]; MTX^R HBL-1 cells): remained capable of degrading DHFR in the MTX^R cells; change of cellular DHFR by proteomics [8]: significant degradation of cellular DHFR; cellular dUMP levels [9]: only a modest increase; purine nucleotides ATP and GTP relative to untreated control [9]: decreased
85.1 | 6.43 ±0.18 | -70.1 ± 0.4 | 21400 | CN(Cc1cnc2nc(N)nc(N)c2n1)c1ccc(C(=O)N[C@@H](CCC(=O)NCCCCCCCCNc2cccc3c2C(=O)N(C2CCC(=O)NC2=O)C3=O)C(=O)O)cc1 (stereo partly drawn) [Versortrexate (VSTX), 6, N2-(4-(((2,4-diaminopteridin-6-yl)methyl)(methyl)amino)benzoyl)-N5-(8-((2-(2,6-dioxopiperidin −3-yl)-1,3-dioxoisoindolin-4-yl)amino)octyl)-L-glutamine] | −45.7 ±26.9 | –
7240 | – | 21.2 ± 2.5 | – | CN(Cc1cnc2nc(N)nc(N)c2n1)c1ccc(C(=O)NC(CCC(=O)O)C(=O)NCCCCCCCCNc2cccc3c2C(=O)N(C2CCC(=O)NC2=O)C3=O)cc1 (centres unmarked) [VSTX-αE3L, 8, 4-(4-(((2,4-diaminopteridin-6-yl)methyl)(methyl)amino)benzamido)-5-((8-((2-(2,6-dioxopiperidin-3-yl)-1,3-dioxoisoindolin-4-yl)amino)octyl)amino)-5-oxopentanoic acid] | −2.0 ±16.2 | change of cellular DHFR-HiBiT level ([2]; HBL-1 cells): did not lead to appreciable changes in DHFR-HiBiT concentration; cytotoxicity in folic acid-free, replete and rescue conditions [10]: showed no cytotoxicity
93.3 | – | 53.9 ± 5.2 | 1050 | CN(Cc1cnc2nc(N)nc(N)c2n1)c1ccc(C(=O)N[C@@H](CC(F)C(=O)O)C(=O)O)cc1 (stereo partly drawn) [FMTX, 2, (2S)-2-(4-(((2,4-diaminopteridin-6-yl)methyl)(methyl)amino)benzamido)-4-fluoropentanedioic acid, reference compound] | −65.7 ±5.7 | effect on cellular confluence [11]: reduced cellular confluence beginning after 48 h of treatment
25.1 | – | 39.3 ± 6.6 | – | CN1C(=O)CCC(N2C(=O)c3cccc(NCCCCCCCCNC(=O)CC[C@H](NC(=O)c4ccc(N(C)Cc5cnc6nc(N)nc(N)c6n5)cc4)C(=O)O)c3C2=O)C1=O (stereo partly drawn) [VSTX-IE3L, 7, N2-(4-(((2,4-diaminopteridin-6-yl)methyl)(methyl)amino)benzoyl)-N5-(8-((2-(1-methyl-2,6-dioxopiperidin-3-yl)-1,3-dioxoisoindolin-4-yl)amino)octyl)-L-glutamine] | 6.2 ±4.4 | change of cellular DHFR-HiBiT level ([2]; HBL-1 cells): increase in cellular DHFR-HiBiT; cytotoxicity in folic acid-free, replete and rescue conditions [10]: did not exhibit appreciable toxicity in any of the conditions
– | – | – | 61.7 | CN(Cc1cnc2nc(N)nc(N)c2n1)c1ccc(C(=O)N[C@@H](CCC(=O)O)C(=O)O)cc1 [MTX, 1, Methotrexate, reference compound] | −68.7 ±5.7 | increase of cytotoxicity in folate-depleted vs. folate-containing media [10]: < 2 fold; EC50 [12]: 45.2 nM; EC50 ([6]; Homo sapiens, HBL1, 240 h, read-out: EC50, cell viability): 4640 nM; effect on cellular confluence [11]: reduced cellular confluence beginning after 48 h of treatment; cellular dUMP levels [9]: significant increase in dUMP levels; EC50 [13]: < 100 nM

Structure (SMILES) | IC50 [1] [nM] | Degradation potency (pDC50) ([2]; HBL-1 cells) | Emax [2] [%] | EC50 at 72 h [5] [nM] | Cytotoxicity efficacy (viability, %CTG) [4] [%] | also measured
CN(Cc1cnc2nc(N)nc(N)c2n1)c1ccc(C(=O)N[C@@H](CCC(=O)NCCOCCOCCOCCNC(=O)COc2cccc3c2C(=O)N(C2CCC(=O)NC2=O)C3=O)C(=O)O)cc1 (stereo partly drawn) [Compound 3, (19S)-19-(4-(((2,4-diaminopteridin-6-yl)methyl)(methyl)amino)benzamido)-1-((2-(2,6-dioxopiperidin-3-yl)-1,3-dioxoisoindolin-4-yl)oxy)-2,16-dioxo-6,9,12-trioxa-3,15-diazaicosan-20-oic acid] | 43.7 | 6.27 ±0.21 | -40.6 ± 1.8 | 2820 | −72.1 ±7.9 | DHFR concentration in the HiBiT assay, % of DMSO control ([2]; 24 h treatment, HBL-1 cells): ~ 40%; CTG cytotoxicity compared to PROTAC 4 [3]: more cytotoxic than PROTAC 4 by an order of magnitude; cytotoxicity compared to PROTAC 4 [4]: an order of magnitude improvement in cytotoxicity when compared to PROTAC 4
